From paper PMC4203308 (Biomacromolecules, 2013)
In brackets after ≈: the same amount, converted by molar mass. Several values for one entry are separate records, joined by “and”; a condition that tells them apart may be missing. Identical values can stand only once. Where no end group is shown, it is not given here.

Key:
S. Epidermidis (35984) = assay: microbe, parasite or virus in culture; assay type: cell-based; settings: for Antimicrobial activity (MIC): 35984, 20 h
S aureus (25923) = assay: microbe, parasite or virus in culture; assay type: cell-based, Staphylococcus aureus; settings: for Antimicrobial activity (MIC): 25923, 20 h
[1] = tested on: human lung carcinoma A549 cells; assay: Kinetics of peptide-induced cell membrane damage, LIVE/DEAD kit; assay type: cell-based; settings: LIVE/DEAD dye staining, 120 minutes of incubation
How it was run: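 A549 cells (freshly trypsinized) seeded at 2 × 10⁴ cells/well in collagen-coated glass chambers, grown overnight in F12K/10% FBS at 37 °C, 5% CO₂. Cells were PBS-washed three times and stained with LIVE/DEAD for 15 min. Test compound was added at a final 10 µM, and confocal images were taken over time (ex 488 nm; em 505–530 nm live, 560 nm dead). Membrane integrity was taken as % green of total green+red pixels.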

in vitro [2] = assay type: in vitro ADME
S. aureus (29213) = assay: microbe, parasite or virus in culture; assay type: cell-based, Staphylococcus aureus; settings: for Antimicrobial activity (MIC): 29213, 20 h
[3] = tested on: Staphylococcus aureus (ATCC 25923); assay: Co-culture of bacteria and mammalian cells: effect on bacteria; assay type: cell-based; settings: A549 monolayer + S. aureus (25923), 20 µM peptide, 6 hours
Peptide aggregation = assay type: physicochemical
in vitro [4] = assay type: cell-based; settings: human
[5] = Staphylococcus aureus, 20 h, read-out: Antimicrobial activity (MIC)

Compound | Antimicrobial activity (MIC) (S. Epidermidis (35984)) [µg/mL] | Antimicrobial activity (MIC) (S aureus (25923)) [µg/mL] | Cell lysis reached [1] [%] | estimated half-life in human sera (in vitro [2]) [h] | remaining at 5 h, 10 µM (in vitro [2]; human, serum) [%] | Antimicrobial activity (MIC) (S. aureus (29213)) [µg/mL] | Effect on S. aureus in co-culture (in words) [3] | Size of peptide aggregates (Nanosizer) (Peptide aggregation; PBS pH 7.4, 37 °C, long (> 4–6 hours / overnight) incubation, Zeta nanosizer) | Aggregate formation at acidic pH (in words) (Peptide aggregation; acidic pH, even very high peptide concentrations and long incubation) | Fraction of peptide in solution existing as aggregates (Peptide aggregation; after overnight incubation, PBS pH 7.4, DLS and congo red) | Time for aggregates to dissolve completely at pH 5.5 (Peptide aggregation; solution pH adjusted from physiological pH to pH=5.5 with HCl) [minutes] | IC50 at 2 h (in vitro [4]) [µM] | MIC (S. Epidermidis (35984); Staphylococcus epidermidis, 20 h, read-out: Antimicrobial activity (MIC)) [µg/mL] | MIC (S aureus (25923); [5]) [µg/mL] | MIC (S. aureus (29213); [5]) [µg/mL]
FLGALFRALSRLL [CL-1] | 4 | 8 | < 100 | 8 to 9 | > 95 | 8 | only S. aureus were selectively killed | > 2.0 µm and 2.5 µm | unable to form aggregates at acidic pH | 90–95% and ~95% | < 30 | – | – | – | –
FLGALFKALSKLL [PTP-7] | 8 | 4 | – | – | – | 8 | – | – | – | – | – | 9 | – | – | –
CC1(C)S[C@@H]2[C@H](NC(=O)Cc3ccccc3)C(=O)N2[C@H]1C(=O)O [Penicillin G] | – | – | – | – | – | – | – | – | – | – | – | – | 4 (≈ 12 µM) | 1 (≈ 2.99 µM) | 16 (≈ 47.8 µM)
